# Results: ChEMBL document CHEMBL1125263, “Streptonigrin and related compounds. 5. Synthesis and evaluation of some isoquinoline analogues” (J Med Chem, 1991)
# Assays:
# Lepidium sativum [1] = assay: In vitro root inhibition activity measured using seedlings of Lepidium sativum, and relative potency expressed with respect to streptonigrin.; format: functional
# Outline: (§1)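 Cress (L. sativum) seeds soaked in water 15–20 min, germinated on 0.6% agar at 27 °C in the dark for 24 h until radicles were ca. 1 cm. DMSO solutions (2000–40 μg/mL stocks, 200 μL per 20 mL agar) were set in 0.6% agar; DMSO-only controls. Eight seedlings per plate, 24 h at 27 °C in the dark. New root growth measured, duplicate runs (16 seedlings). %I = 1 − (T/C) × 100; probit analysis and linear regression gave I50.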
# Lepidium sativum [2] = assay: In vitro root inhibition activity using seedlings of Lepidium sativum; format: functional, organism-based; outline: as §1
# Bacillus subtilis [3] = assay: In vitro antibacterial activity against Bacillus subtilis; format: functional
# Bacillus subtilis [4] = assay: In vitro antibacterial activity measured against Bacillus subtilis and relative potency expressed with respect to streptonigrin.; format: functional
# Outline: (§2)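 Agar disc-diffusion plates seeded with B. subtilis spores, six discs per plate, incubated at 37 °C for 20 h. Zones of inhibition measured and averaged over four replicates. Zone diameter varied linearly with log concentration. Slopes were fitted by regression, with standard errors of the slope calculated.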
# Bacillus subtilis [5] = assay: Antibacterial activity against Bacillus subtilis and values were expressed as standard error for slope; format: functional; outline: as §2
SMILES,MIC (Bacillus subtilis [3]) [µM],Relative potency (Lepidium sativum [1]),I50 (Lepidium sativum [2]) [nM ml-1],Relative potency (Bacillus subtilis [4]),Slope (Bacillus subtilis [5])
COC1=C(N)C(=O)c2c(ccnc2-c2ccc([N+](=O)[O-])cc2)C1=O,–,1.34,9.41,–,–
COC1=C(N)C(=O)c2c(ccnc2-c2ccccc2)C1=O,27.2,1.12,11.25,0.05,14.78
C/N=C1\C(=O)c2ccnc(-c3ccccc3[N+](=O)[O-])c2C(O)=C1Br,6.76,1.3,10,0.2,5.21
COC1=C(N)C(=O)c2c(ccnc2Cc2ccccc2)C1=O,16,0.92,13.7,0.09,11.31
COC1=C(N)C(=O)c2c(ccnc2-c2cccc([N+](=O)[O-])c2)C1=O,5.2,1.96,6.43,0.26,4.93
COC1=C(N)C(=O)c2c(ccnc2-c2ccccc2[N+](=O)[O-])C1=O,9,2.09,6.03,0.15,10.3
C/N=C1\C(=O)c2ccnc(Cc3ccccc3)c2C(O)=C1Br,16,0.42,30.05,0.09,11.31

# More lines, main results first:
MIC (Bacillus subtilis [3]) [µM],SMILES,Relative potency (Lepidium sativum [1]),I50 (Lepidium sativum [2]) [nM ml-1],Relative potency (Bacillus subtilis [4]),Slope (Bacillus subtilis [5])
39.3,COC1=C(N)C(=O)c2c(ccnc2-c2ccccn2)C1=O,0.99,12.7,0.03,12.37
1.37,COC1=C(N)C(=O)c2nc(-c3nc(C(=O)O)c(C)c(-c4ccc(OC)c(OC)c4O)c3N)ccc2C1=O [STREPTONIGRIN],1,12.65,1,5.51
0.25,COC1=C(N)C(=O)c2nc(-c3nc(C(=O)O)c(C)cc3N)ccc2C1=O,2.3,5.5,5.48,4.75
33.4,COC1=C(N)C(=O)c2c(ccnc2-c2cccc(N)c2)C1=O,0.57,22.37,0.04,11.7
35.8,COC1=C(N)C(=O)c2c(ccnc2-c2ccc(N)cc2)C1=O,0.82,15.49,0.04,12.64
17.2,COC1=C(N)C(=O)c2c(ccnc2-c2ccccc2N)C1=O,0.19,65,0.08,9.2
14.1,COC1=C(N)C(=O)c2nc(-c3ccccn3)ccc2C1=O,1.37,9.18,0.1,10.23
